Source: ChEMBL document CHEMBL1773042, “Antiproliferative triterpenes from the leaves and twigs of Juglans sinensis on HSC-T6 cells” (2011)

Legend:
[1] = Antiproliferative activity against rat HSC-T6 cells at 100 uM after 48 hrs by MTT assay; assay type: functional; details: HSC-T6, 48 h
Method in brief: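 HSC-T6 (immortalized rat hepatic stellate line) kept in DMEM with 10% heat-inactivated FBS, penicillin/streptomycin, 37 °C, 5% CO2. Seeded at 5 × 10^4 cells/mL, grown 24 h, then exposed 48 h to vehicle or compound (10–100 μM, DMSO final 0.1%). MTT 2 mg/mL for 2 h, absorbance at 540 nm. Proliferation given as 100 × treated/vehicle absorbance. Mean of three independent experiments.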

[2] = Cell cycle arrest in rat HSC-T6 cells assessed as inhibition of DNA synthesis at S phase at 25 uM after 24 hrs; assay type: functional, cell-based; parameters: scale not given: the % may be the effect or the level left
Method in brief: (§1)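 Cells seeded at 5 × 10^5 cells/mL for 24 h, then treated at 25 μM for 24 or 48 h; controls received vehicle. Cells were harvested, washed twice in PBS pH 7.4 and fixed overnight in ice-cold 70% ethanol at 4 °C. Stained with PI/RNase buffer for 30 min at room temperature, then flow cytometry for phase distribution. Mean ± SD, three independent experiments in triplicate wells.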

[3] = Induction of apoptosis in rat HSC-T6 cells assessed as dead cells at 10 uM after 24 hrs using Annexin V-FITC staining by flow cytometry; assay type: functional
Method in brief: (§2)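 HSC-T6 cells seeded at 5 × 10^5 cells/mL in 12-well plates for 24 h, then exposed to compound at 10 or 25 μM for 24 or 48 h. Harvested, washed twice in PBS pH 7.4, stained with Annexin-V/PI and analysed by flow cytometry. Dead cells scored as Annexin-V−/PI+, given as percentage. Representative of three independent experiments.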

[4] = Induction of apoptosis in rat HSC-T6 cells assessed as dead cells at 10 uM after 48 hrs using Annexin V-FITC staining by flow cytometry; assay type: functional; method in brief: as §2
[5] = Cell cycle arrest in rat HSC-T6 cells assessed as inhibition of DNA synthesis at G0/G1 phase at 25 uM after 48 hrs; assay type: functional, cell-based; parameters: scale not given: the % may be the effect or the level left; method in brief: as §1
[6] = Induction of apoptosis in rat HSC-T6 cells assessed as early apoptotic cells at 25 uM after 24 hrs using Annexin V-FITC staining by flow cytometry; assay type: functional
Method in brief: (§3)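 After 24 h seeding at 5 × 10^5 cells/mL, HSC-T6 cells were treated at 10 or 25 μM for 24 or 48 h, then collected and washed twice with PBS. Annexin-V/PI double staining with flow cytometry separated Annexin-V+/PI− (early apoptotic), Annexin-V+/PI+ (late apoptotic) and Annexin-V−/PI+ (dead) cells, expressed as percentages. Data representative of three independent experiments.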

[7] = Induction of apoptosis in rat HSC-T6 cells assessed as dead cells at 25 uM after 48 hrs using Annexin V-FITC staining by flow cytometry; assay type: functional; method in brief: as §2
[8] = Induction of apoptosis in rat HSC-T6 cells assessed as dead cells at 25 uM after 24 hrs using Annexin V-FITC staining by flow cytometry; assay type: functional; method in brief: as §2
[9] = Induction of apoptosis in rat HSC-T6 cells assessed as viable cells at 25 uM after 48 hrs using Annexin V-FITC staining by flow cytometry; assay type: functional; details: HSC-T6, 48 h, read-out: Activity; method in brief: as §3
[10] = Cell cycle arrest in rat HSC-T6 cells assessed as inhibition of DNA synthesis at sub-G1 phase at 25 uM after 24 hrs; assay type: functional, cell-based; parameters: scale not given: the % may be the effect or the level left; method in brief: as §1
HSC-T6 [11] = assay: Induction of apoptosis in rat HSC-T6 cells assessed as change in cell morphology after 24 hrs by phase contrast microscopy; assay type: functional, cell-based
[12] = Cell cycle arrest in rat HSC-T6 cells assessed as inhibition of DNA synthesis at G2/M phase at 25 uM after 24 hrs; assay type: functional, cell-based; parameters: scale not given: the % may be the effect or the level left; method in brief: as §1
[13] = Induction of apoptosis in rat HSC-T6 cells assessed as late apoptotic cells at 25 uM after 24 hrs using Annexin V-FITC staining by flow cytometry; assay type: functional; method in brief: as §3
[14] = Cell cycle arrest in rat HSC-T6 cells assessed as inhibition of DNA synthesis at G2/M phase at 25 uM after 48 hrs; assay type: functional, cell-based; parameters: scale not given: the % may be the effect or the level left; method in brief: as §1
[15] = Cell cycle arrest in rat HSC-T6 cells assessed as inhibition of DNA synthesis at sub-G1 phase at 25 uM after 48 hrs; assay type: functional, cell-based; parameters: scale not given: the % may be the effect or the level left; method in brief: as §1
[16] = Cell cycle arrest in rat HSC-T6 cells assessed as inhibition of DNA synthesis at S phase at 25 uM after 48 hrs; assay type: functional, cell-based; parameters: scale not given: the % may be the effect or the level left; method in brief: as §1
[17] = Cell cycle arrest in rat HSC-T6 cells assessed as inhibition of DNA synthesis at G0/G1 phase at 25 uM after 24 hrs; assay type: functional, cell-based; parameters: scale not given: the % may be the effect or the level left; method in brief: as §1
HSC-T6 [18] = assay: Induction of apoptosis in rat HSC-T6 cells assessed as change in cell morphology after 48 hrs by phase contrast microscopy; assay type: functional, cell-based
[19] = Induction of apoptosis in rat HSC-T6 cells assessed as early apoptotic cells at 10 uM after 24 hrs using Annexin V-FITC staining by flow cytometry; assay type: functional; method in brief: as §3
[20] = Induction of apoptosis in rat HSC-T6 cells assessed as viable cells at 25 uM after 24 hrs using Annexin V-FITC staining by flow cytometry; assay type: functional; details: HSC-T6, 24 h, read-out: Activity; method in brief: as §3
[21] = Induction of apoptosis in rat HSC-T6 cells assessed as early apoptotic cells at 25 uM after 48 hrs using Annexin V-FITC staining by flow cytometry; assay type: functional; method in brief: as §3
[22] = Induction of apoptosis in rat HSC-T6 cells assessed as late apoptotic cells at 10 uM after 24 hrs using Annexin V-FITC staining by flow cytometry; assay type: functional; method in brief: as §3
[23] = Induction of apoptosis in rat HSC-T6 cells assessed as early apoptotic cells at 10 uM after 48 hrs using Annexin V-FITC staining by flow cytometry; assay type: functional; method in brief: as §3
HSC-T6 [24] = assay: Induction of apoptosis in rat HSC-T6 cells assessed as change in cell morphology at 10 to 50 uM by phase contrast microscopy; assay type: functional, cell-based; details: TDE = time-dependent effect
[25] = Induction of apoptosis in rat HSC-T6 cells assessed as viable cells at 10 uM after 48 hrs using Annexin V-FITC staining by flow cytometry; assay type: functional; details: HSC-T6, 48 h, read-out: Activity; method in brief: as §3
[26] = Induction of apoptosis in rat HSC-T6 cells assessed as viable cells at 10 uM after 24 hrs using Annexin V-FITC staining by flow cytometry; assay type: functional; details: HSC-T6, 24 h, read-out: Activity; method in brief: as §3
[27] = Induction of apoptosis in rat HSC-T6 cells assessed as late apoptotic cells at 10 uM after 48 hrs using Annexin V-FITC staining by flow cytometry; assay type: functional; method in brief: as §3
[28] = Induction of apoptosis in rat HSC-T6 cells assessed as late apoptotic cells at 25 uM after 48 hrs using Annexin V-FITC staining by flow cytometry; assay type: functional; method in brief: as §3
[29] = Antiproliferative activity against rat HSC-T6 cells at 50 uM after 48 hrs by MTT assay; assay type: functional; details: HSC-T6, 48 h
[30] = Antiproliferative activity against rat HSC-T6 cells at 10 uM after 48 hrs by MTT assay; assay type: functional; details: HSC-T6, 48 h

| Compound | inhibition at 100 µM [1] | Activity [2] | Activity [5] | Activity [10] | Activity (HSC-T6 [11]) | Activity [12] | Activity [14] | Activity [15] | Activity [16] | Activity [17] | Activity (HSC-T6 [18]) | Activity (HSC-T6 [24]) | further results |
| --- | --- | --- | --- | --- | --- | --- | --- | --- | --- | --- | --- | --- | --- |
| C[C@H]1[C@H](C)CC[C@]2(C(=O)O)CC[C@]3(C)C(=CC[C@@H]4[C@@]5(C)CC[C@H](O)[C@@](C)(CO)[C@@H]5CC[C@]43C)[C@H]12 | 50% | – | – | – | – | – | – | – | – | – | – | – | – |
| C[C@H]1[C@H](C)CC[C@]2(C(=O)O)CC[C@]3(C)C(=CC[C@@H]4[C@@]5(C)C[C@@H](O)[C@H](O)C(C)(C)[C@@H]5CC[C@]43C)[C@H]12 [COROSOLIC ACID] | 15.6% | 10.6% | 14.7% | 12.4% | Dose-dependent effect | 20.6% | 6% | 57.7% | 4.3% | 44.6% | Dose-dependent effect | tde | Activity [3]: 3.16%; Activity [4]: 5.44%; Activity [6]: 10.45%; Activity [7]: 31.85%; Activity [8]: 8.77%; viability at 25 µM [9]: 54.5%; Activity [13]: 15.24%; Activity [19]: 6.23%; viability at 25 µM [20]: 65.5%; Activity [21]: 4.41%; Activity [22]: 7.12%; Activity [23]: 10.14%; viability at 10 µM [25]: 66.6%; viability at 10 µM [26]: 83.5%; Activity [27]: 17.8%; Activity [28]: 9.23% |
| O=C(O[C@@H]1Cc2c(O)cc(O)cc2O[C@@H]1c1cc(O)c(O)c(O)c1)c1cc(O)c(O)c(O)c1 [EPIGALOCATECHIN GALLATE] | 33.4% | 12.1% | 42.3% | 1.9% | – | 20.1% | 19.6% | 4.5% | 8.3% | 51.9% | – | – | inhibition at 50 µM [29]: 41.7%; inhibition at 10 µM [30]: 83.8% |
| C[C@H]1[C@H](C)CC[C@]2(C(=O)O)CC[C@]3(C)C(=CC[C@@H]4[C@@]5(C)C[C@@H](O)[C@@H](O)[C@@](C)(CO)[C@@H]5CC[C@]43C)[C@H]12 | 20.6% | – | – | – | – | – | – | – | – | – | – | – | – |
| CC1(C)C=C2[C@H]3CC[C@@H]4[C@@]5(C)C(=O)C[C@H](O)C(C)(C)[C@@H]5CC[C@@]4(C)[C@]3(C)CC[C@@]2(C)CC1 | 14.2% | 14% | 43.6% | 1.9% | Dose-dependent effect | 17.8% | 18.8% | 5% | 10.6% | 53.2% | Dose-dependent effect | tde | – |
| C[C@H]1[C@H](C)CC[C@]2(C(=O)O)CC[C@]3(C)C(=CC[C@@H]4[C@@]5(C)CC[C@H](O)C(C)(C)[C@@H]5CC[C@]43C)[C@H]12 [URSOLIC ACID] | 14.8% | 11.9% | 39.7% | 2.9% | Dose-dependent effect | 18.9% | 16.7% | 17% | 9.6% | 56.4% | Dose-dependent effect | tde | – |
| C[C@H]1[C@H](C)CC[C@]2(C(=O)O)CC[C@]3(C)C(=CC[C@@H]4[C@@]5(C)CCC(=O)[C@@](C)(CO)[C@@H]5CC[C@]43C)[C@H]12 | 77.9% | – | – | – | – | – | – | – | – | – | – | – | – |
| C=C(C)[C@@H]1CC[C@]2(C)CC[C@]3(C)[C@H](CC[C@@H]4[C@@]5(C)C[C@@H](O)[C@H](O)C(C)(C)[C@@H]5CC[C@]43C)[C@@H]12 | 11% | 13.7% | 47.2% | 1.9% | Dose-dependent effect | 19.3% | 18% | 5.4% | 11% | 55.9% | Dose-dependent effect | tde | – |
